Experimental data: ChEMBL document CHEMBL4725260, “Bisphosphonate esters interact with HMG-CoA reductase membrane domain to induce its degradation” (Bioorg Med Chem, 2020)
Activity calls are given as the source filed them. No cut-off for these calls is given here.

How the values were obtained:
[1] = molecular target: T1, 3-hydroxy-3-methylglutaryl-coenzyme A reductase (Homo sapiens) (UniProt P04035); assay: (§1) Induction of degradation of Flag-tagged human HMGCR-dCat-ELuc membrane domain (1 to 499 residues) expressed in HEK293 cells assessed as reduction in HMGCR-dCat-Eluc protein level after 4 hrs by luciferase reporter assay; type: cell-based
T1 sequence (whole entry): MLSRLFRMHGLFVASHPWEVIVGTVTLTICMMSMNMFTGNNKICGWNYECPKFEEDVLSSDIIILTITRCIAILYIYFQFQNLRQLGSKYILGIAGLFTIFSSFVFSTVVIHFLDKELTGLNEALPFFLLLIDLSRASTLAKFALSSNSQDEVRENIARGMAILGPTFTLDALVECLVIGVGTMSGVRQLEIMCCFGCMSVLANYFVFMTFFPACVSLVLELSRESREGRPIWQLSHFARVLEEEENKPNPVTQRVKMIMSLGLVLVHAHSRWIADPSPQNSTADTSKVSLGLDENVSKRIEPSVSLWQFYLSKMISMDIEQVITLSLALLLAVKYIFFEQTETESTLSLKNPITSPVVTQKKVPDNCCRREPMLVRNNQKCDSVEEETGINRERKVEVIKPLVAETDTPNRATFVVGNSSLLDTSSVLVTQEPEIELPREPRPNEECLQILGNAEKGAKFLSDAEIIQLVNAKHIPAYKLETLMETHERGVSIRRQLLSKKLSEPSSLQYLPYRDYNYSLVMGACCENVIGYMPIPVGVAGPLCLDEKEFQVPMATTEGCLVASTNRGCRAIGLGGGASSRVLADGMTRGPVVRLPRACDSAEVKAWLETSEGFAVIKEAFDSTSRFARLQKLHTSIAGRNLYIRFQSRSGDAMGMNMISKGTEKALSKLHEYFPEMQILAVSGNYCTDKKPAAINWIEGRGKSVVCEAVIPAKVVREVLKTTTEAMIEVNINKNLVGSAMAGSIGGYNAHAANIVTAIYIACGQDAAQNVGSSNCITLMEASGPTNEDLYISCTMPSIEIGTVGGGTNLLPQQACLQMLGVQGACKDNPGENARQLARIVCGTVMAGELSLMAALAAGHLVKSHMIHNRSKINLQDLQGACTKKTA
How it was run: (§2)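 HEK293 cells stably expressing HMGCR-dCat-ELuc (FLAG-tagged membrane domain, residues 1-499, emerald luciferase) in DMEM/10% FBS. Compound treatment 4 h, then remaining fusion quantified by luciferase luminescence. Normalized to 0.1% DMSO vehicle as % of control. EC50 given as mean ± SD of more than three independent dose-response experiments.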

[2] = molecular target: T2, 3-hydroxy-3-methylglutaryl-coenzyme A reductase (Homo sapiens, UniProt P04035); assay: as §1; type: cell-based; how it was run: as §2
T2 sequence (P04035 whole entry): T1 sequence (whole entry)

[3] = molecular target: T1, 3-hydroxy-3-methylglutaryl-coenzyme A reductase (Homo sapiens); assay: (§3) Binding affinity to Flag-tagged human HMGCR-dCat-ELuc membrane domain (1 to 499 residues) transfected in HEK293 cell membrane co-transfected with p-CMV-Insig1-myc-FLAG at 20 uM preincubated for 30 mins followed by irradiation with UV light for 3 mins by immunoprecipitation analysis; type: cell membranes
HEK293 [4] = assay: Cytotoxicity against human HEK293 cells assessed as cell viability at 0.01 to 10 uM incubated for 4 hrs by CytoRed viability assay; type: cell-based; details: hek293, 4 h, dose 0.01-10 µM
How it was run: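 CytoRed esterase-based viability read in the same wells as the 4 h HMGCR-dCat-ELuc stable HEK293 degradation assay, just before luciferase measurement.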

[5] = molecular target: T1, 3-hydroxy-3-methylglutaryl-coenzyme A reductase (Homo sapiens); assay: as §3, with “3 mins in presence of 50 to 200 uM SRP3042 by immunoprecipitation” for “3 mins by immunoprecipitation”; type: cell membranes
[6] = molecular target: T3, Insulin-induced gene 1 protein (Homo sapiens) (UniProt O15503); assay: Binding affinity to FLAG/myc-tagged Insig1 transfected in HEK293 cell membrane co-transfected with Flag-tagged human HMGCR-dCat-Eluc membrane domain (1 to 499 residues) at 20 uM preincubated for 30 mins followed by irradiation with UV light for 3 mins by immunoprecipitation analysis; type: cell membranes
T3 sequence (whole entry): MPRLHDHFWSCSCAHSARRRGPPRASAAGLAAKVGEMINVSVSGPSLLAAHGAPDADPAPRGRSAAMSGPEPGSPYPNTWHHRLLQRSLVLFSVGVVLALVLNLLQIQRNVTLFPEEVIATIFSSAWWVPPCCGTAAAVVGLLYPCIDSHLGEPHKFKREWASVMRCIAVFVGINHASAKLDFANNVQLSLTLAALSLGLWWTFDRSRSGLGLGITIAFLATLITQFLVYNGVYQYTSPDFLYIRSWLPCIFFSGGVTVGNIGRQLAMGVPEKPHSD

[7] = molecular target: T1, 3-hydroxy-3-methylglutaryl-coenzyme A reductase (Homo sapiens); assay: Induction of degradation of Flag-tagged human HMGCR-dCat-ELuc membrane domain (1 to 499 residues) expressed in HEK293 cells assessed as reduction in HMGCR-dCat-Eluc protein level at 10 uM after 4 hrs by luciferase reporter assay; type: cell-based; how it was run: as §2
HEK293 [8] = assay: Cytotoxicity against human HEK293 cells assessed as reduction in cell viability at 10 uM incubated for 4 hrs by CytoRed viability assay; type: cell-based; details: hek293, 4 h
How it was run: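 HEK293 cells stably expressing HMGCR-dCat-ELuc (HMGCR residues 1-499 with FLAG tag and emerald luciferase) are grown in DMEM with 10% FBS and penicillin-streptomycin at 5% CO2. Cells are dosed for 4 h. CytoRed, which reads cellular esterase activity, is measured in the same wells just before the luciferase read. The vehicle is 0.1% DMSO.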

Compound	EC50 ([2]; read-out: EC50)	Activity (HEK293 [4])	further results
C#CCCC1(CCOP(=O)(OC(C)C)C(Cc2cc(C(C)(C)C)nc(C(C)(C)C)c2)P(=O)(OC(C)C)OC(C)C)N=N1 (stereo not drawn)	417 nM	Non-Toxic	Activity [1]: Dose-dependent effect; Activity [3]: Active; Activity [5]: inactive; Activity [6]: inactive
C#CCOP(=O)(OC(C)C)C(Cc1cc(C(C)(C)C)nc(C(C)(C)C)c1)P(=O)(OC(C)C)OC(C)C (stereo not drawn)	633 nM	Non-Toxic	
CCOP(=O)(OCC)C(=Cc1ccc(O)cc1)P(=O)(OCC)OCC		Non-Toxic	EC50 ([2]; hek293): Not Active; Activity [7]: inactive
CC(C)OP(=O)(OC(C)C)C(=Cc1cc(C(C)(C)C)c(O)c(C(C)(C)C)c1)P(=O)(OC(C)C)OC(C)C	1340 nM		Activity (HEK293 [8]): Toxic
CCOP(=O)(OCC)C(=Cc1cc(C(C)(C)C)c(O)c(C(C)(C)C)c1)P(=O)(OCC)OCC	1100 nM		Activity (HEK293 [8]): Toxic
CCOP(=O)(OCC)C(Cc1cc(C(C)(C)C)c(O)c(C(C)(C)C)c1)P(=O)(OCC)OCC	2770 nM	Non-Toxic	
C#CCCOP(=O)(OC(C)C)C(Cc1cc(C(C)(C)C)nc(C(C)(C)C)c1)P(=O)(OC(C)C)OC(C)C (stereo not drawn)	795 nM	Non-Toxic	
CCOP(=O)(OCC)C(=Cc1ccc(O)c(C(C)(C)C)c1)P(=O)(OCC)OCC		Non-Toxic	EC50 ([2]; hek293): Not Active; Activity [7]: inactive
CC(C)OP(=O)(O)C(Cc1cc(C(C)(C)C)nc(C(C)(C)C)c1)P(=O)(OC(C)C)OC(C)C (stereo not drawn)		Non-Toxic	EC50 ([2]; hek293): Not Active; Activity [7]: inactive
C#Cc1cc(CC(P(=O)(OC(C)C)OC(C)C)P(=O)(OC(C)C)OC(C)C)cc(C(C)(C)C)c1	3540 nM	Non-Toxic	
CC(C)OP(=O)(OC(C)C)C(Cc1cc(I)cc(C(C)(C)C)c1)P(=O)(OC(C)C)OC(C)C	1460 nM	Non-Toxic	
CC(C)OP(=O)(OC(C)C)C(Cc1cc(C(C)(C)C)c(O)c(C(C)(C)C)c1)P(=O)(OC(C)C)OC(C)C [APOMINE]	876 nM	Non-Toxic	
CC(C)OP(=O)(OC(C)C)C(Cc1cc(N=[N+]=[N-])cc(C(C)(C)C)c1)P(=O)(OC(C)C)OC(C)C	1660 nM	Non-Toxic	
C#Cc1cc(CC(P(=O)(OC(C)C)OC(C)C)P(=O)(OC(C)C)OC(C)C)cc(N=[N+]=[N-])c1		Non-Toxic	EC50 ([2]; hek293): Not Active; Activity [7]: inactive
CC(C)OP(=O)(OC(C)C)C(Cc1cc(C(C)(C)C)cc(C(C)(C)C)c1)P(=O)(OC(C)C)OC(C)C	317 nM	Non-Toxic	
CCOP(=O)(OCC)C(=Cc1cc(C(C)(C)C)cc(C(C)(C)C)c1)P(=O)(OCC)OCC	1160 nM	Non-Toxic	
CC(C)OP(=O)(OC(C)C)C(Cc1cc(C(C)(C)C)nc(C(C)(C)C)c1)P(=O)(OC(C)C)OC(C)C	153 nM	Non-Toxic	Activity [1]: Dose-dependent effect
